Data reported in ChEMBL document CHEMBL3596093, “Synthesis and antimicrobial evaluation of 5-aryl-1,2,4-triazole-3-thione derivatives containing a rhodanine moiety” (2015).
≈ marks a conversion by molar mass, not a printed value.

What was measured:
Staphylococcus aureus [1] = assay: Antibacterial activity against Staphylococcus aureus RN4220 after 24 hrs by two-fold serial dilution method; format: functional; settings: RN4220, 24 h
Method in brief: (§1)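 Broth microdilution MIC. Bacteria grown to mid-log phase in Mueller-Hinton broth, diluted 1000-fold, about 10^5 CFU/mL. Compounds from DMSO stocks, two-fold serial dilution from a final 64 µg/mL. Incubation at 37 °C for 24 h. Growth read as absorbance at 630 nm on a microplate reader. Run in triplicate.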

Staphylococcus aureus [2] = assay: Antibacterial activity against Staphylococcus aureus KCTC 209 after 24 hrs by two-fold serial dilution method; format: functional; settings: KCTC 209, 24 h
Method in brief: (§2)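 Strains grown to mid-log phase in Mueller-Hinton broth, then diluted 1000-fold in the same broth to about 10^5 CFU/mL. Compounds were made up as DMSO stocks and two-fold serially diluted from a final top concentration of 64 µg/mL. Incubation was 37 °C for 24 h. Growth was read as absorbance at 630 nm on a microplate reader. MIC assays were run in triplicate.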

Staphylococcus aureus [3] = assay: Antibacterial activity against Staphylococcus aureus KCTC 503 after 24 hrs by two-fold serial dilution method; format: functional; settings: KCTC 503, 24 h; method in brief: as §2
Streptococcus mutans [4] = assay: Antibacterial activity against Streptococcus mutans 3065 after 24 hrs by two-fold serial dilution method; format: functional; settings: Streptococcus mutans, 3065, 24 h; method in brief: as §2
Escherichia coli [5] = assay: Antibacterial activity against Escherichia coli KCTC 1924 after 24 hrs by two-fold serial dilution method; format: functional; settings: KCTC 1924, 24 h; method in brief: as §2
Escherichia coli [6] = assay: Antibacterial activity against Escherichia coli CCARM 1356 after 24 hrs by two-fold serial dilution method; format: functional; settings: CCARM 1356, 24 h; method in brief: as §2
Pseudomonas aeruginosa [7] = assay: Antibacterial activity against Pseudomonas aeruginosa 2742 after 24 hrs by two-fold serial dilution method; format: functional; settings: Pseudomonas aeruginosa, 2742, 24 h; method in brief: as §2
Pseudomonas aeruginosa [8] = assay: Antibacterial activity against Pseudomonas aeruginosa 2004 after 24 hrs by two-fold serial dilution method; format: functional; settings: Pseudomonas aeruginosa, 2004, 24 h; method in brief: as §2
Salmonella typhimurium = assay: Antibacterial activity against Salmonella typhimurium 2421 after 24 hrs by two-fold serial dilution method; format: functional, Salmonella enterica subsp. enterica serovar Typhimurium; settings: Salmonella enterica, 2421, 24 h; method in brief: as §2
Candida albicans = assay: Antifungal activity against Candida albicans 7535 after 24 hrs by two-fold serial dilution method; format: functional; settings: Candida albicans, 7535, 24 h
Staphylococcus aureus [9] = assay: Bactericidal activity against Staphylococcus aureus RN4220 after 24 hrs by agar plate method; format: functional; settings: RN4220, 24 h
Method in brief: (§3)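 Samples of 5 µL from MIC wells with no visible growth were plated onto fresh Mueller-Hinton agar and incubated a further 24 h at 37 °C. MBC is the lowest concentration giving no visible colony growth on the agar. Assays were run in triplicate.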

Staphylococcus aureus [10] = assay: Bactericidal activity against Staphylococcus aureus KCTC 503 after 24 hrs by agar plate method; format: functional; settings: KCTC 503, 24 h
Method in brief: (§4)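 5 µL from each well without visible growth plated on fresh Mueller-Hinton agar, then 37 °C for a further 24 h. MBC is the lowest concentration giving no visible colonies. Run in triplicate.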

Streptococcus mutans [11] = assay: Bactericidal activity against Streptococcus mutans 3065 after 24 hrs by agar plate method; format: functional; settings: Streptococcus mutans, 3065, 24 h; method in brief: as §3
Staphylococcus aureus [12] = assay: Ratio of MBC to MIC for Staphylococcus aureus KCTC 503; format: functional
Method in brief: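 The ratio divides MBC by MIC for the same strain. MIC comes from two-fold broth microdilution in Mueller-Hinton broth (about 10^5 CFU/mL, 37 °C, 24 h, absorbance at 630 nm). MBC comes from subculturing 5 µL from clear wells onto Mueller-Hinton agar for another 24 h at 37 °C, taken as the lowest concentration with no colonies.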

Staphylococcus aureus [13] = assay: Antibacterial activity against methicillin-resistant Staphylococcus aureus CCARM 3167 after 24 hrs by two-fold serial dilution method; format: functional; settings: CCARM 3167, 24 h; method in brief: as §1
Staphylococcus aureus [14] = assay: Antibacterial activity against methicillin-resistant Staphylococcus aureus CCARM 3506 after 24 hrs by two-fold serial dilution method; format: functional; settings: CCARM 3506, 24 h; method in brief: as §1
Staphylococcus aureus [15] = assay: Antibacterial activity against quinolone-resistant Staphylococcus aureus CCARM 3505 after 24 hrs by two-fold serial dilution method; format: functional; settings: CCARM 3505, 24 h; method in brief: as §1
Staphylococcus aureus [16] = assay: Antibacterial activity against quinolone-resistant Staphylococcus aureus CCARM 3519 after 24 hrs by two-fold serial dilution method; format: functional; settings: CCARM 3519, 24 h; method in brief: as §1
Staphylococcus aureus [17] = assay: Bactericidal activity against methicillin-resistant Staphylococcus aureus CCARM 3167 after 24 hrs by agar plate method; format: functional; settings: CCARM 3167, 24 h; method in brief: as §4
Staphylococcus aureus [18] = assay: Bactericidal activity against methicillin-resistant Staphylococcus aureus CCARM 3506 after 24 hrs by agar plate method; format: functional; settings: CCARM 3506, 24 h; method in brief: as §4
Staphylococcus aureus [19] = assay: Bactericidal activity against quinolone-resistant Staphylococcus aureus CCARM 3505 after 24 hrs by agar plate method; format: functional; settings: CCARM 3505, 24 h; method in brief: as §4
Staphylococcus aureus [20] = assay: Bactericidal activity against quinolone-resistant Staphylococcus aureus CCARM 3519 after 24 hrs by agar plate method; format: functional; settings: CCARM 3519, 24 h; method in brief: as §4
Escherichia coli [21] = assay: Bactericidal activity against Escherichia coli KCTC 1924 after 24 hrs by agar plate method; format: functional; settings: KCTC 1924, 24 h; method in brief: as §3

SMILES | MIC (Staphylococcus aureus [1]) [mg/L] | MIC (Staphylococcus aureus [2]) [mg/L] | MIC (Staphylococcus aureus [3]) [mg/L] | MIC (Streptococcus mutans [4]) [mg/L] | MIC (Escherichia coli [5]) [mg/L] | MIC (Escherichia coli [6]) [mg/L] | MIC (Pseudomonas aeruginosa [7]) [mg/L] | MIC (Pseudomonas aeruginosa [8]) [mg/L] | MIC (Salmonella typhimurium) [mg/L] | MIC (Candida albicans) [mg/L] | MBC (Staphylococcus aureus [10]) [mg/L] | MIC (Staphylococcus aureus [13]) [mg/L] | MIC (Staphylococcus aureus [14]) [mg/L] | MIC (Staphylococcus aureus [15]) [mg/L] | MIC (Staphylococcus aureus [16]) [mg/L] | MBC (Staphylococcus aureus [17]) [mg/L] | MBC (Staphylococcus aureus [19]) [mg/L] | MBC (Staphylococcus aureus [20]) [mg/L] | other results
O=C(O)[C@H](Cc1ccccc1)N1C(=O)/C(=C/c2ccc(/C=N/n3c(-c4ccc(Br)cc4)n[nH]c3=S)cc2)SC1=S | 8 (≈ 12.3 µM) | > 64 | 8 (≈ 12.3 µM) | 16 (≈ 24.6 µM) | > 128 | > 128 | > 128 | > 128 | > 128 | > 64 | 32 (≈ 49.2 µM) | 8 (≈ 12.3 µM) | 16 (≈ 24.6 µM) | 8 (≈ 12.3 µM) | 8 (≈ 12.3 µM) | 32 (≈ 49.2 µM) | 32 (≈ 49.2 µM) | 64 (≈ 98.4 µM) | MBC (Staphylococcus aureus [9]): 64 mg/L (≈ 98.4 µM); MBC (Streptococcus mutans [11]): 64 mg/L (≈ 98.4 µM); Ratio (Staphylococcus aureus [12]): <=4; MBC (Staphylococcus aureus [18]): 128 mg/L (≈ 197 µM)
O=C(O)[C@H](Cc1ccccc1)N1C(=O)/C(=C/c2ccc(/C=N/n3c(-c4ccc(F)cc4)n[nH]c3=S)cc2)SC1=S | 16 (≈ 27.1 µM) | > 64 | 32 (≈ 54.3 µM) | 64 (≈ 109 µM) | > 128 | > 128 | > 128 | > 128 | > 128 | > 64 | 128 (≈ 217 µM) | 16 (≈ 27.1 µM) | 64 (≈ 109 µM) | 16 (≈ 27.1 µM) | 16 (≈ 27.1 µM) | 128 (≈ 217 µM) | 128 (≈ 217 µM) | 128 (≈ 217 µM) | MBC (Staphylococcus aureus [9]): 128 mg/L (≈ 217 µM); MBC (Streptococcus mutans [11]): 256 mg/L (≈ 434 µM); Ratio (Staphylococcus aureus [12]): <=4; MBC (Staphylococcus aureus [18]): > 256 mg/L
O=C(O)CN1C(=O)/C(=C/c2ccc(/C=N/n3c(-c4ccccc4)n[nH]c3=S)cc2)SC1=S | > 64 | > 64 | > 64 | > 64 | > 128 | > 128 | > 128 | > 128 | > 128 | > 64 | – | > 64 | > 64 | > 64 | > 64 | – | – | – | –
Cc1cccc(-c2n[nH]c(=S)n2/N=C/c2ccc(/C=C3\SC(=S)N(CC(=O)O)C3=O)cc2)c1 | > 64 | > 64 | 64 (≈ 129 µM) | > 64 | 32 (≈ 64.6 µM) | > 128 | > 128 | > 128 | > 128 | > 64 | > 256 | 64 (≈ 129 µM) | > 64 | 64 (≈ 129 µM) | 64 (≈ 129 µM) | > 256 | > 256 | > 256 | MBC (Escherichia coli [21]): > 256 mg/L
Cc1ccc(-c2n[nH]c(=S)n2/N=C/c2ccc(/C=C3\SC(=S)N(CC(=O)O)C3=O)cc2)cc1 | > 64 | > 64 | > 64 | > 64 | > 128 | > 128 | > 128 | > 128 | > 128 | > 64 | – | > 64 | > 64 | > 64 | 16 (≈ 32.3 µM) | – | – | > 128 | –
O=C(O)CN1C(=O)/C(=C/c2ccc(/C=N/n3c(-c4cccc(Cl)c4)n[nH]c3=S)cc2)SC1=S | > 64 | > 64 | > 64 | > 64 | > 128 | > 128 | > 128 | > 128 | > 128 | > 64 | – | > 64 | > 64 | > 64 | > 64 | – | – | – | –
O=C(O)CN1C(=O)/C(=C/c2ccc(/C=N/n3c(-c4ccc(Cl)cc4)n[nH]c3=S)cc2)SC1=S | > 64 | > 64 | > 64 | > 64 | > 128 | > 128 | > 128 | > 128 | > 128 | > 64 | – | > 64 | > 64 | > 64 | > 64 | – | – | – | –
